What was measured:
K562 [1] = experiment: Induction of cell sensitization to imatinib in imatinib-resistant human K562 cells assessed as cell death at 10 uM incubated for 72 hrs in presence of 1 uM imatinib by PI staining based flow cytometry (reference value: 19%); format: functional
[2] = Cytotoxicity against human HS5 cells assessed as cell death at 5 uM incubated for 72 hrs by PI staining based flow cytometry; details: hs5, 72 h
Outline: (§1)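 HS-5 stromal cells in DMEM with 10% FCS, 5% CO2, 37 °C. Seeded 0.5×10^5/well, given compound (5 µM) alone or with imatinib, and incubated 72 h. Cells stained with PI/Triton X-100 for 2 h at 4 °C. Dead cells counted by flow cytometry as sub-G1 nuclei. DMSO vehicle control included.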

COS-7 [3] = experiment: Cytotoxicity against African green monkey COS7 cells assessed as cell viability at 10 uM incubated for 72 hrs by MTT assay; format: cell-based; details: chlorocebus aethiops, cos-7, 72 h
Outline: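 COS-7 cells in DMEM with 10% FCS and L-glutamine, no antibiotics or phenol red. Seeded 2×10^3/well in triplicate, grown 24 h, then compound added at 10 µM final and incubated 72 h. Modified MTT (tetrazolium) metabolic-activity readout by absorbance. DMSO control set to 100%; DMSO ≤0.1%. Mean + SD of ≥3 experiments, triplicate determinations.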

[4] = Modulation of STAT5 expression in imatinib-resistant human K562 cells assessed as STAT5 level at 5 uM measured after 6 hrs in presence of imatinib by Jess Simple Western immunoassay (reference value: 100%); format: functional
[5] = target: T1, Signal transducer and activator of transcription 5A (Homo sapiens) (UniProt P42229); experiment: Inhibition of STAT5 phosphorylation at Y694/699 residue in imatinib-resistant human K562 cells assessed as phosphorylated STAT5 level at 5 uM incubated for 6 hrs in presence of imatinib by Jess Simple Western immunoassay (reference value: 100%); format: cell-based; design: scale not given: the % may be the effect or the level left
T1 sequence (whole entry): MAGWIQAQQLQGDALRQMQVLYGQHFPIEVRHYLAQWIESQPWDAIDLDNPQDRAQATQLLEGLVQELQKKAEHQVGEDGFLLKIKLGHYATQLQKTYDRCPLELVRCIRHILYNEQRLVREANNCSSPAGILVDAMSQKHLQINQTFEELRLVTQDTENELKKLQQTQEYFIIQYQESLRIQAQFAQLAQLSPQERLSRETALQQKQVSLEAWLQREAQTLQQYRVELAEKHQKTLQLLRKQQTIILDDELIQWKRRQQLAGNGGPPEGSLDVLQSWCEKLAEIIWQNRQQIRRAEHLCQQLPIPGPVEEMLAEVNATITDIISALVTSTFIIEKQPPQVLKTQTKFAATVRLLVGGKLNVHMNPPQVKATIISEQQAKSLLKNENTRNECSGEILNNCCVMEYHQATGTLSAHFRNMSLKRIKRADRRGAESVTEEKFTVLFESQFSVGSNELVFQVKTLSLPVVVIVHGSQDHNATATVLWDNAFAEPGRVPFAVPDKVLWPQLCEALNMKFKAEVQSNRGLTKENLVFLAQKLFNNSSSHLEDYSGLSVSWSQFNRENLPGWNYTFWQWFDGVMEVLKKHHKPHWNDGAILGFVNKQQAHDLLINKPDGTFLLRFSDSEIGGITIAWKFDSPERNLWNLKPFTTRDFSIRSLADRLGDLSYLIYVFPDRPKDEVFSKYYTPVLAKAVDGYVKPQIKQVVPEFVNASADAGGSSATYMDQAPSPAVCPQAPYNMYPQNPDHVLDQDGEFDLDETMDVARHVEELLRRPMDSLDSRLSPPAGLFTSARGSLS

[6] = target: T2, Peroxisome proliferator-activated receptor gamma (Homo sapiens, UniProt P37231); experiment: Agonist activity at Gal4-fused human PPARgamma transfected in African green monkey COS7 cells co-transfected with pGal5-TK-pGL3 and pRenilla-CMV assessed as receptor transactivation at 10 uM incubated for 39 hrs by dual luciferase reporter gene assay relative to piaglitazone; format: cell-based; details: COS-7, human, read-out: max activation
T2 sequence (P37231 whole entry): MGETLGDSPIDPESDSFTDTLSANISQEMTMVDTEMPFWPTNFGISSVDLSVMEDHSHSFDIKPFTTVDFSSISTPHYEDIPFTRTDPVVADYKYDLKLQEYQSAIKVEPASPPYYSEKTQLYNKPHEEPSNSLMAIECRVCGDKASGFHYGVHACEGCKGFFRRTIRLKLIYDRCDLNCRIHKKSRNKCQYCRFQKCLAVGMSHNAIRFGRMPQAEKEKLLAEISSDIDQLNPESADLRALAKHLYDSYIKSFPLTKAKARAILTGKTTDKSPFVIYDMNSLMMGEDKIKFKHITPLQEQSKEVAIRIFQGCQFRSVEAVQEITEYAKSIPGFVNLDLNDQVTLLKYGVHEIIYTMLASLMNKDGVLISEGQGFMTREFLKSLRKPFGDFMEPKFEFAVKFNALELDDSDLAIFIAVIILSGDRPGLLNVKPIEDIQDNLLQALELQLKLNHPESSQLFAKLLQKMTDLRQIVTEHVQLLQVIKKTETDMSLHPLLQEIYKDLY
Outline: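 COS-7 cells (10^4/well, triplicates) grown 24 h, then transiently transfected with pGal5-TK-pGL3 (90 ng), pGal4-hPPARγDEF (9 ng) and pRenilla-CMV (3 ng). Compound added 7 h later, incubation 39 h. Cells lysed by freezing at -80 °C overnight plus lysis buffer. Firefly luciferase normalised to Renilla. Activity at 10 µM expressed relative to pioglitazone at 10 µM (100%). Mean ± SD of ≥3 experiments.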

COS-7 [7] = experiment: Cytotoxicity against African green monkey COS7 cells assessed as cell viability at 10 uM incubated for 72 hrs by MTT assay; details: chlorocebus aethiops, cos-7, 72 h
[8] = Modulation of STAT5 expression in imatinib-resistant human K562 cells assessed as STAT5 level at 5 uM measured after 6 hrs by Jess Simple Western immunoassay (reference value: 100%); format: functional
Outline: (§2)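 K562-resistant (doxorubicin-resistant KD225) cells treated 6 h with compound at 5 µM, alone or with 1 µM imatinib, against a DMSO control. Total protein extracts analysed by capillary Jess Simple Western. STAT5 antibody 10 µg/ml with 0.2 mg/ml lysate; pSTAT5 (Y694/699) antibody 20 µg/ml with 2 mg/ml lysate. GAPDH (0.4 µg/ml) as loading reference; HRP anti-rabbit secondary.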

[9] = Cytotoxicity against human HS5 cells assessed as cell death at 5 uM incubated for 72 hrs in presence of imatinib by PI staining based flow cytometry; details: hs5, 72 h; outline: as §1
[10] = target: T1, Signal transducer and activator of transcription 5A (Homo sapiens); experiment: Inhibition of STAT5 phosphorylation at Y694/699 residue in imatinib-resistant human K562 cells assessed as phosphorylated STAT5 level at 5 uM incubated for 6 hrs by Jess Simple Western immunoassay (reference value: 100%); format: cell-based; design: scale not given: the % may be the effect or the level left; outline: as §2
K562 [11] = experiment: Cytotoxicity against imatinib-resistant human K562 cells assessed as cell death at 5 uM incubated for 72 hrs by propidium iodide staining based flow cytometry; details: k562, 72 h
Outline: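 K562-resistant cells, a doxorubicin-resistant K562 subclone (KD225), grown in RPMI 1640 with 10% FCS. Seeded 2×10^5/well and exposed 72 h to compound alone or with 1 µM imatinib. PI/Triton X-100 staining 2 h at 4 °C; flow cytometry scoring sub-G1 nuclei as dead cells. DMSO vehicle (≤0.1%) controls. Mean ± SEM of ≥3 experiments.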

K562 [12] = experiment: Induction of cell sensitization to imatinib in imatinib-resistant human K562 cells assessed as cell death at 5 uM incubated for 72 hrs in presence of 1 uM imatinib by PI staining based flow cytometry (reference value: 19%); format: functional

SMILES | Activity (K562 [1]) | Activity [2] | Activity (COS-7 [3]) | Activity [4] | Activity [5] | Emax at 10 µM [6] | Activity (COS-7 [7]) | Activity [8] | Activity [9] | Activity [10] | Activity (K562 [11]) | Activity (K562 [12])
CCCc1nc2ccc(Br)cc2n1Cc1ccc(-c2ccccc2C(=O)OC)cc1 | 63% | – | – | – | – | – | – | – | – | – | – | –
CCCc1nc2ccccc2n1Cc1ccc(-c2ccccc2C(=O)OC)cc1 | >85% | Non-Toxic | Non-Toxic | 112% | 2% | 21.6% | Non-Toxic | 112% | Non-Toxic | 104% | <= 20% | 57%
CCCc1nc2c(Cl)cccc2n1Cc1ccc(-c2ccccc2C(=O)OC)cc1 | >85% | Non-Toxic | Non-Toxic | 101% | 3% | 22.2% | Non-Toxic | 103% | Non-Toxic | 87% | <= 20% | 57%
CCCc1nc2c(C)cccc2n1Cc1ccc(-c2ccccc2C#N)cc1 | >85% | Non-Toxic | Non-Toxic | – | – | 32.2% | Non-Toxic | – | Non-Toxic | – | <= 20% | 50%
CCCc1nc2ccccc2n1Cc1ccc(-c2ccccc2C#N)cc1 | >85% | Non-Toxic | Non-Toxic | 96% | 3% | 64.5% | Non-Toxic | 98% | Non-Toxic | 78% | <= 20% | 50%
CCCc1nc2cc(Br)ccc2n1Cc1ccc(-c2ccccc2C(=O)OC)cc1 | 31% | – | – | – | – | – | – | – | – | – | – | –
CCCc1nc2c(Br)cccc2n1Cc1ccc(-c2ccccc2C(=O)OC)cc1 | 66% | Non-Toxic | Non-Toxic | 116% | 27% | 11.6% | Non-Toxic | 103% | Non-Toxic | 89% | <= 20% | 26%
CCCc1nc2c(Br)cccc2n1Cc1ccc(-c2ccccc2C#N)cc1 | >85% | Non-Toxic | Non-Toxic | 103% | 4% | 41.1% | Non-Toxic | 107% | Non-Toxic | 90% | <= 20% | >76%
CCCc1nc2c([N+](=O)[O-])cccc2n1Cc1ccc(-c2ccccc2C(=O)OC)cc1 | >85% | Non-Toxic | Non-Toxic | – | – | 15% | Non-Toxic | – | Non-Toxic | – | <= 20% | 57%
CCCc1nc2c([N+](=O)[O-])cccc2n1Cc1ccc(-c2ccccc2C#N)cc1 | >85% | Non-Toxic | Non-Toxic | – | – | 37.9% | Non-Toxic | – | Non-Toxic | – | <= 20% | 50%
CCCc1nc2c(C)cccc2n1Cc1ccc(-c2ccccc2C(=O)OC)cc1 | >85% | Non-Toxic | Non-Toxic | – | – | 13.8% | Non-Toxic | – | Non-Toxic | – | <= 20% | 40%
CCCc1nc2c(OC)cccc2n1Cc1ccc(-c2ccccc2C(=O)OC)cc1 | >85% | Non-Toxic | Non-Toxic | – | – | 20.7% | Non-Toxic | – | Non-Toxic | – | <= 20% | 57%
CCCc1nc2c(F)cccc2n1Cc1ccc(-c2ccccc2C(=O)OC)cc1 | >85% | Non-Toxic | Non-Toxic | 103% | 42% | 14.7% | Non-Toxic | 98% | Non-Toxic | 102% | <= 20% | 26%
CCCc1nc2c(N)cccc2n1Cc1ccc(-c2ccccc2C(=O)OC)cc1 | – | Non-Toxic | Non-Toxic | – | – | 0.11% | Non-Toxic | – | Non-Toxic | – | <= 20% | 26%
CCCc1nc2c(N)cccc2n1Cc1ccc(-c2ccccc2C#N)cc1 | – | Non-Toxic | Non-Toxic | – | – | 43% | Non-Toxic | – | Non-Toxic | – | <= 20% | 28%
CCCc1nc2c(OC)cccc2n1Cc1ccc(-c2ccccc2C#N)cc1 | >85% | Non-Toxic | Non-Toxic | – | – | 45.9% | Non-Toxic | – | Non-Toxic | – | <= 20% | 50%
